From paper PMC2212267 (The Journal of Experimental Medicine, 1998)
One block for each molecule: values may come before it. Where no end group is shown, it is not given here. 5,6‑carboxyfluorescein = 5,6-carboxyfluorescein

Legend:
[1] = tested on: MBP-responsive T cell lines; assay: Proliferation responses of MBP-responsive T cell lines; type: cell-based; settings: unpublished data (Rabinowitz, J.D.)
I-A^u [2] = molecular target: T1, I-A^u (Mus musculus, UniProt P06344+P14438); assay: Peptide dissociation kinetics from purified MHC protein; type: binding; settings: fluorescein-labeled peptide, pH 5.3, 37°C, HPSEC; Fig. 4 b
T1 sequence (P14438 1-227): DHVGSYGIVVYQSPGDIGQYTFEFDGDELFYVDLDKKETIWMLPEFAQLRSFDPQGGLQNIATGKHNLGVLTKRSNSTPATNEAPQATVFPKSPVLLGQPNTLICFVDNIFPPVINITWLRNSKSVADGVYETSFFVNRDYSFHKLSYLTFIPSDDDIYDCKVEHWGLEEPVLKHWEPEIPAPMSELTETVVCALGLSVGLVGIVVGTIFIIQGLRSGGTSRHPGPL
T1 sequence (P06344 28-263): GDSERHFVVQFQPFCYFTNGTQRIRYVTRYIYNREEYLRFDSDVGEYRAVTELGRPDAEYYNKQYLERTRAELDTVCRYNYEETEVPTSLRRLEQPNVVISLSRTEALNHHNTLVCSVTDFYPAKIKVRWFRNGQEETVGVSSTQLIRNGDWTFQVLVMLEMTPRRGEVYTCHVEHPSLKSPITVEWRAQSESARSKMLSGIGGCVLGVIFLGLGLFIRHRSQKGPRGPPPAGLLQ

I-A^u [3] = molecular target: T1, I-A^u; assay: FACS binding of biotinylated MBP peptides to live L cell transfectants; settings: wild-type I-A^u; among 4A, 4E, 4Y; Fig. 1 a
Procedure, shortened: (§1)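 Live L cell transfectants (wild-type or β9-mutant I-A, 5 × 10^5 cells) washed, then incubated 4 h at 37°C, 7% CO2 with 200 μM biotinylated MBP analogue in RPMI 1640/1% BSA. Washed twice, then streptavidin–Quantum red/PE for 20 min on ice. MHC level read with FITC anti-Aβk,u mAb 10-2.16; propidium iodide viability stain. Net binding is mean fluorescence minus nontransfected L cells plus peptide, divided by FITC signal, then normalized to 4A peptide on wild-type transfectant.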

I-A^k = I-A^k (Mus musculus, UniProt P01910+P06343); assay: as above; settings: β9 mutant I-A^k H9V; among 4A, 4E, 4Y; Fig. 1 a
Procedure, shortened: as §1

[4] = molecular target: I-A^k class II MHC protein, wild type, on L cell transfectants (mouse); assay: flow cytometry on cells
[5] = molecular target: I-A^u class II MHC protein, purified (mouse); assay: peptide dissociation kinetics followed by HPSEC with fluorescence detection

Sequence of I-A^k (P01910 24-256): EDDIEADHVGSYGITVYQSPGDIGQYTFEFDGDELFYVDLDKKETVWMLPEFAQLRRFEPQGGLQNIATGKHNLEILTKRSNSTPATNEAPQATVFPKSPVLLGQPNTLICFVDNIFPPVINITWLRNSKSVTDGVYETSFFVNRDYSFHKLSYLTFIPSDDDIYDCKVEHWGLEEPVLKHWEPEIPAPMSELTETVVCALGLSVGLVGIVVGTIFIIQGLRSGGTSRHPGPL
Sequence of I-A^k (P06343 28-263): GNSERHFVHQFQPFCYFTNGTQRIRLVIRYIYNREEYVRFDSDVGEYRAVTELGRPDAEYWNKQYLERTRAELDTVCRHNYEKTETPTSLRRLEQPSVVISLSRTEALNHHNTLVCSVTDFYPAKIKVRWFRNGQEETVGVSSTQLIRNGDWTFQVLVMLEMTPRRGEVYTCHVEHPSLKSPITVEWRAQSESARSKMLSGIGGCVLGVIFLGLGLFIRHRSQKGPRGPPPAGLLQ

Molecule: ISQAVAASQYRPSQRSKY [ova-MBP K4Y]
proliferation responses of a series of MBP-responsive T cell lines [1]: abrogated proliferation responses

Molecule: 4Y: MBP peptide with residue 4 lysine replaced with tyrosine (Ac-ASQYRPSQRHGSK-biotin)
peptide preference of I-A^u in FACS binding (I-A^u [3]): prefers | peptide preference of I-A^k H9V in FACS binding (I-A^k): prefers

Molecule: Ac-ASQERPSQRHGSK-biotin [biotinylated MBP Ac1-13 K4E (rat MBP sequence)]
fold improvement of binding over MBP Ac1-11 4A [4]: 2 fold | fold improvement of binding over wild-type MBP [4]: > 20 fold

The next lines start with results.

slower dissociation from I-A^u than wild-type MBP Ac1-12 (I-A^u [2]): ~80 fold
Molecule: ISQAVAASQKRPSQRSKY [ova-MBP]
proliferation responses of a series of MBP-responsive T cell lines [1]: abrogated proliferation responses

dissociation half-time (t 1/2) [5]: > 200 h | fold increase in stability of binding over wild-type MBP [5]: > 1000 fold
Molecule: {5,6‑carboxyfluorescein}-ISQAVAASQYRPSQRSKY [ova-MBP K4Y, fluorescein-labelled]

fold slower dissociation than wild-type MBP Ac1-12 [5]: 80 fold
Molecule: {5,6‑carboxyfluorescein}-ISQAVAASQKRPSQRSKY [ova-MBP (NH2-terminally extended MBP peptide), fluorescein-labelled]
